# Tested on: not listed separately
# Experiment: Growth inhibition of human 92-1 cells assessed as reduction in cell number after 48 hrs by alamarBlue based fluorescence assay
# Assay type: functional
# Settings: not given
# How it was run: (§1)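 Cells (2,500 per well in growth medium) were allowed 24 h, then exposed 48 h to compound over 0.5 nM–500 μM. alamarBlue was added and fluorescence read 4 h later (ex 560/em 590 nm). Dose-response curves were fitted relative to DMSO control; compounds not reducing cell number ≥50% at the top concentration were reported as GI50 >100 μM.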
row,Structure (SMILES),GI50
1,COc1ccc(/C=C2\COc3cc(OC)c(OC)c(OC)c3C2=O)cc1[N+](=O)[O-],12 µM
2,COc1ccc(/C=C2\COc3cc(OC)c(OC)c(OC)c3C2=O)cc1OCc1ccccc1,3.5 µM
3,COC(=O)c1cc(CC2COc3cc(OC)c(OC)c(OC)c3C2=O)ccc1OC (stereo unspecified),> 100 µM
4,COc1cc2c(c(OC)c1OC)C(=O)/C(=C/c1ccc(OCc3ccccc3)c(OCc3ccccc3)c1)CO2,> 100 µM
5,COc1ccc(CC2COc3cc(OC)c(OC)c(OC)c3C2=O)cc1OC(=O)[C@H](Cc1ccccc1)NC(=O)OCc1ccccc1 (stereo partly specified),> 100 µM
6,CCN(CC)C(=O)Oc1cc(CC2COc3cc(OC)c(OC)c(OC)c3C2=O)ccc1OC (stereo unspecified),> 100 µM
7,COc1cc(/C=C2\COc3cc(OC)c(OC)c(OC)c3C2=O)ccc1OCc1ccccc1,68 µM
8,COc1ccc(CC2COc3cc(OC)c(OC)c(OC)c3C2=O)cc1NC(=O)[C@H](Cc1ccc(OCc2ccccc2)cc1)NC(=O)OC(C)(C)C (stereo partly specified),> 100 µM
9,C=CCOc1ccc(C[C@H](NC(=O)OC(C)(C)C)C(=O)Nc2cc(CC3COc4cc(OC)c(OC)c(OC)c4C3=O)ccc2OC)cc1 (stereo partly specified),1.9 µM
10,COc1ccc(/C=C2\COc3cc(OC)c(OC)c(OC)c3C2=O)cc1O,0.22 µM
11,COc1ccc(CC2COc3cc(OC)c(O)c(O)c3C2=O)cc1O (stereo unspecified),10 µM
12,COc1cc2c(c(OC)c1OC)C(=O)/C(=C/c1ccc(O)c(O)c1)CO2,9.5 µM
13,COC(=O)c1cc(/C=C2\COc3cc(OC)c(OC)c(OC)c3C2=O)ccc1OC,> 100 µM
14,COc1ccc(/C=C2\COc3cc(OC)c(OC)c(OC)c3C2=O)cc1F,7 µM
15,C=CCOc1ccc(C[C@H](NC(=O)OC(C)(C)C)C(=O)Oc2cc(CC3COc4cc(OC)c(OC)c(OC)c4C3=O)ccc2OC)cc1 (stereo partly specified),> 100 µM
16,CCCCNC(=O)N[C@@H](Cc1ccccc1)C(=O)Oc1cc(CC2COc3cc(OC)c(OC)c(OC)c3C2=O)ccc1OC (stereo partly specified),> 100 µM
17,COc1ccc(CC2COc3cc(OC)c(OC)c(OC)c3C2=O)cc1OC(=O)[C@H](Cc1ccccc1)NS(=O)(=O)c1ccc(C)cc1 (stereo partly specified),> 100 µM
18,COc1ccc(CC2COc3cc(O)c(OC)c(O)c3C2=O)cc1O (stereo unspecified),48 µM
19,CCNC(=O)N[C@@H](Cc1ccccc1)C(=O)Oc1cc(CC2COc3cc(OC)c(OC)c(OC)c3C2=O)ccc1OC (stereo partly specified),98 µM

# Tested on: not listed separately
# Experiment: Growth inhibition of human HREC cells assessed as reduction in cell number after 48 hrs by alamarBlue based fluorescence assay
# Assay type: functional
# Settings: not given
# How it was run: as §1
row,Structure (SMILES),GI50
1,COc1ccc(/C=C2\COc3cc(OC)c(OC)c(OC)c3C2=O)cc1[N+](=O)[O-],4.8 µM
2,COc1ccc(/C=C2\COc3cc(OC)c(OC)c(OC)c3C2=O)cc1OCc1ccccc1,4.3 µM
3,COC(=O)c1cc(CC2COc3cc(OC)c(OC)c(OC)c3C2=O)ccc1OC (stereo unspecified),18 µM
4,COc1cc2c(c(OC)c1OC)C(=O)/C(=C/c1ccc(OCc3ccccc3)c(OCc3ccccc3)c1)CO2,72 µM
5,COc1ccc(CC2COc3cc(OC)c(OC)c(OC)c3C2=O)cc1OC(=O)[C@H](Cc1ccccc1)NC(=O)OCc1ccccc1 (stereo partly specified),0.14 µM
6,CCN(CC)C(=O)Oc1cc(CC2COc3cc(OC)c(OC)c(OC)c3C2=O)ccc1OC (stereo unspecified),49 µM
7,COc1cc(/C=C2\COc3cc(OC)c(OC)c(OC)c3C2=O)ccc1OCc1ccccc1,35 µM
8,COc1ccc(CC2COc3cc(OC)c(OC)c(OC)c3C2=O)cc1NC(=O)[C@H](Cc1ccc(OCc2ccccc2)cc1)NC(=O)OC(C)(C)C (stereo partly specified),> 100 µM
9,C=CCOc1ccc(C[C@H](NC(=O)OC(C)(C)C)C(=O)Nc2cc(CC3COc4cc(OC)c(OC)c(OC)c4C3=O)ccc2OC)cc1 (stereo partly specified),13 µM
10,COc1ccc(/C=C2\COc3cc(OC)c(OC)c(OC)c3C2=O)cc1O,46 µM
11,COc1ccc(CC2COc3cc(OC)c(O)c(O)c3C2=O)cc1O (stereo unspecified),45 µM
12,COc1cc2c(c(OC)c1OC)C(=O)/C(=C/c1ccc(O)c(O)c1)CO2,7.6 µM
13,COC(=O)c1cc(/C=C2\COc3cc(OC)c(OC)c(OC)c3C2=O)ccc1OC,5.6 µM
14,COc1ccc(/C=C2\COc3cc(OC)c(OC)c(OC)c3C2=O)cc1F,2.8 µM
15,C=CCOc1ccc(C[C@H](NC(=O)OC(C)(C)C)C(=O)Oc2cc(CC3COc4cc(OC)c(OC)c(OC)c4C3=O)ccc2OC)cc1 (stereo partly specified),0.16 µM
16,CCCCNC(=O)N[C@@H](Cc1ccccc1)C(=O)Oc1cc(CC2COc3cc(OC)c(OC)c(OC)c3C2=O)ccc1OC (stereo partly specified),1.4 µM
17,COc1ccc(CC2COc3cc(OC)c(OC)c(OC)c3C2=O)cc1OC(=O)[C@H](Cc1ccccc1)NS(=O)(=O)c1ccc(C)cc1 (stereo partly specified),1.5 µM
18,COc1ccc(CC2COc3cc(O)c(OC)c(O)c3C2=O)cc1O (stereo unspecified),0.22 µM
19,CCNC(=O)N[C@@H](Cc1ccccc1)C(=O)Oc1cc(CC2COc3cc(OC)c(OC)c(OC)c3C2=O)ccc1OC (stereo partly specified),1 µM

# Tested on: Y79
# Experiment: Growth inhibition of human Y79 cells assessed as reduction in cell number after 48 hrs by alamarBlue based fluorescence assay
# Assay type: functional
# Settings: Y79, 48 h
# How it was run: as §1
row,Structure (SMILES),GI50
1,COc1ccc(/C=C2\COc3cc(OC)c(OC)c(OC)c3C2=O)cc1[N+](=O)[O-],2.2 µM
2,COc1ccc(/C=C2\COc3cc(OC)c(OC)c(OC)c3C2=O)cc1OCc1ccccc1,33 µM
3,COC(=O)c1cc(CC2COc3cc(OC)c(OC)c(OC)c3C2=O)ccc1OC (stereo unspecified),40 µM
4,COc1cc2c(c(OC)c1OC)C(=O)/C(=C/c1ccc(OCc3ccccc3)c(OCc3ccccc3)c1)CO2,32 µM
5,COc1ccc(CC2COc3cc(OC)c(OC)c(OC)c3C2=O)cc1OC(=O)[C@H](Cc1ccccc1)NC(=O)OCc1ccccc1 (stereo partly specified),> 100 µM
6,CCN(CC)C(=O)Oc1cc(CC2COc3cc(OC)c(OC)c(OC)c3C2=O)ccc1OC (stereo unspecified),24 µM
7,COc1cc(/C=C2\COc3cc(OC)c(OC)c(OC)c3C2=O)ccc1OCc1ccccc1,14 µM
8,COc1ccc(CC2COc3cc(OC)c(OC)c(OC)c3C2=O)cc1NC(=O)[C@H](Cc1ccc(OCc2ccccc2)cc1)NC(=O)OC(C)(C)C (stereo partly specified),0.39 µM
9,C=CCOc1ccc(C[C@H](NC(=O)OC(C)(C)C)C(=O)Nc2cc(CC3COc4cc(OC)c(OC)c(OC)c4C3=O)ccc2OC)cc1 (stereo partly specified),2.5 µM
10,COc1ccc(/C=C2\COc3cc(OC)c(OC)c(OC)c3C2=O)cc1O,44 µM
11,COc1ccc(CC2COc3cc(OC)c(O)c(O)c3C2=O)cc1O (stereo unspecified),> 100 µM
12,COc1cc2c(c(OC)c1OC)C(=O)/C(=C/c1ccc(O)c(O)c1)CO2,4 µM
13,COC(=O)c1cc(/C=C2\COc3cc(OC)c(OC)c(OC)c3C2=O)ccc1OC,6.1 µM
14,COc1ccc(/C=C2\COc3cc(OC)c(OC)c(OC)c3C2=O)cc1F,9.8 µM
15,C=CCOc1ccc(C[C@H](NC(=O)OC(C)(C)C)C(=O)Oc2cc(CC3COc4cc(OC)c(OC)c(OC)c4C3=O)ccc2OC)cc1 (stereo partly specified),52 µM
16,CCCCNC(=O)N[C@@H](Cc1ccccc1)C(=O)Oc1cc(CC2COc3cc(OC)c(OC)c(OC)c3C2=O)ccc1OC (stereo partly specified),64 µM
17,COc1ccc(CC2COc3cc(OC)c(OC)c(OC)c3C2=O)cc1OC(=O)[C@H](Cc1ccccc1)NS(=O)(=O)c1ccc(C)cc1 (stereo partly specified),> 100 µM
18,COc1ccc(CC2COc3cc(O)c(OC)c(O)c3C2=O)cc1O (stereo unspecified),9.8 µM
19,CCNC(=O)N[C@@H](Cc1ccccc1)C(=O)Oc1cc(CC2COc3cc(OC)c(OC)c(OC)c3C2=O)ccc1OC (stereo partly specified),48 µM

# Tested on: not listed separately
# Experiment: Growth inhibition of human HUVEC cells assessed as reduction in cell number after 48 hrs by alamarBlue based fluorescence assay
# Settings: not given
# How it was run: as §1
row,Structure (SMILES),GI50 at 48 h
1,COc1ccc(/C=C2\COc3cc(OC)c(OC)c(OC)c3C2=O)cc1[N+](=O)[O-],15 µM
2,COc1ccc(/C=C2\COc3cc(OC)c(OC)c(OC)c3C2=O)cc1OCc1ccccc1,16 µM
3,COC(=O)c1cc(CC2COc3cc(OC)c(OC)c(OC)c3C2=O)ccc1OC (stereo unspecified),17 µM
4,COc1cc2c(c(OC)c1OC)C(=O)/C(=C/c1ccc(OCc3ccccc3)c(OCc3ccccc3)c1)CO2,43 µM
5,COc1ccc(CC2COc3cc(OC)c(OC)c(OC)c3C2=O)cc1OC(=O)[C@H](Cc1ccccc1)NC(=O)OCc1ccccc1 (stereo partly specified),> 100 µM
6,CCN(CC)C(=O)Oc1cc(CC2COc3cc(OC)c(OC)c(OC)c3C2=O)ccc1OC (stereo unspecified),> 100 µM
7,COc1cc(/C=C2\COc3cc(OC)c(OC)c(OC)c3C2=O)ccc1OCc1ccccc1,52 µM
8,COc1ccc(CC2COc3cc(OC)c(OC)c(OC)c3C2=O)cc1NC(=O)[C@H](Cc1ccc(OCc2ccccc2)cc1)NC(=O)OC(C)(C)C (stereo partly specified),> 100 µM
9,C=CCOc1ccc(C[C@H](NC(=O)OC(C)(C)C)C(=O)Nc2cc(CC3COc4cc(OC)c(OC)c(OC)c4C3=O)ccc2OC)cc1 (stereo partly specified),4.5 µM
10,COc1ccc(/C=C2\COc3cc(OC)c(OC)c(OC)c3C2=O)cc1O,5.6 µM
11,COc1ccc(CC2COc3cc(OC)c(O)c(O)c3C2=O)cc1O (stereo unspecified),18 µM
12,COc1cc2c(c(OC)c1OC)C(=O)/C(=C/c1ccc(O)c(O)c1)CO2,5 µM
13,COC(=O)c1cc(/C=C2\COc3cc(OC)c(OC)c(OC)c3C2=O)ccc1OC,3.2 µM
14,COc1ccc(/C=C2\COc3cc(OC)c(OC)c(OC)c3C2=O)cc1F,7.6 µM
15,C=CCOc1ccc(C[C@H](NC(=O)OC(C)(C)C)C(=O)Oc2cc(CC3COc4cc(OC)c(OC)c(OC)c4C3=O)ccc2OC)cc1 (stereo partly specified),0.091 µM
16,CCCCNC(=O)N[C@@H](Cc1ccccc1)C(=O)Oc1cc(CC2COc3cc(OC)c(OC)c(OC)c3C2=O)ccc1OC (stereo partly specified),> 100 µM
17,COc1ccc(CC2COc3cc(OC)c(OC)c(OC)c3C2=O)cc1OC(=O)[C@H](Cc1ccccc1)NS(=O)(=O)c1ccc(C)cc1 (stereo partly specified),22 µM
18,COc1ccc(CC2COc3cc(O)c(OC)c(O)c3C2=O)cc1O (stereo unspecified),0.38 µM
19,CCNC(=O)N[C@@H](Cc1ccccc1)C(=O)Oc1cc(CC2COc3cc(OC)c(OC)c(OC)c3C2=O)ccc1OC (stereo partly specified),34 µM

# Source: ChEMBL document CHEMBL3580599, “Synthesis and Biological Evaluation of Novel Homoisoflavonoids for Retinal Neovascularization” (J Med Chem, 2015)
